For 5 compounds, Activity results are on record in ChEMBL document CHEMBL4610011, “Bilobalide and PC12 cells: A structure activity relationship study” (Bioorg Med Chem, 2020).

In assay [1] the test system is PC-12. As to the kind of experiment: Induction of neurite outgrowth in rat PC12 cells at 0.26 ug/ml incubated for 24 hrs by microscopic analysis. It counts as functional, cell-based. The procedure, abridged: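 PC12 cells (2,000/well, collagen I) were treated for 24 h in DMEM with 1% FBS, 1% horse serum and 10 ng/mL NGF containing substance, then cultured 24 h in the same medium without Aβ. Cells were imaged by microscopy before the viability read-out. Cells with neurites equal to, twice, or more than twice the cell length were counted.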

In assay [2] the test system is PC-12. As to the kind of experiment: Neuroprotective activity against amyloid beta (1 to 40 residues)-induced toxicity in rat PC12 cells at 0.26 ug/mL pretreated for 24 hrs followed by 1 uM amyloid beta (1 to 40 residues) challenge and measured after 24 hrs by WST-8 assay. On the technique in general: Tetrazolium assays rely on reduction of a dye to a coloured formazan, in cell work by metabolically active cells.

The subject of assay [3] is PC-12. As to the kind of experiment: Induction of cell proliferation in rat PC12 cells assessed as increase in cell viability at 0.26 ug/ml after 24 hrs in presence of 10 ng/ml NGF by WST-8 assay. It counts as functional, cell-based. The method in brief: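 PC12 cells were seeded at 2,000 cells/well on type I collagen and grown 24 h in DMEM with 10% FBS and 10% horse serum at 37 °C, 5% CO₂. They were then given 24 h in DMEM with 1% FBS, 1% horse serum and 10 ng/mL NGF plus substance, followed by 24 h without Aβ. Viability was read by 10% WST-8 for 1–2 h at A450, relative to 0.004% DMSO vehicle.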

The source made the active and inactive calls. No cut-off for these calls is given here.

For `CC(C)(C)[C@@]12C[C@@H]3OC(=O)C[C@]3(C(=O)O1)[C@@]21[C@H](OC(=O)c2ccc(Br)cc2)OC(=O)[C@@H]1OC(=O)c1ccc(Br)cc1`, the result with PC-12 [1] and in the assay on PC-12 [2] was Active.

Regarding `CC(C)(C)C1=C(C=O)[C@](CC(=O)OCc2ccccc2)(C(=O)OCc2ccccc2)C=C1`, the result in the assay on PC-12 [1] and in the assay on PC-12 [2] was Active.

Turning to `CC(=O)O[C@@H]1OC(=O)[C@H](OC(C)=O)[C@]12[C@@]13CC(=O)O[C@H]1C[C@]2(C(C)(C)C)OC3=O`, the result in the assay with PC-12 [1], with PC-12 [2] and in the assay with PC-12 [3] was Active.

In the case of `CC(C)(C)[C@]1(O)C[C@@H]2OC(=O)C[C@@]23C(=O)O[C@@H]2OC(=O)[C@H](O)[C@]213`, the result in the assay with PC-12 [1], with PC-12 [2] and in the assay with PC-12 [3] was Active.

In the case of `CC(C)(C)[C@]1(O)C[C@@H]2OC(O)C[C@]2(CO)[C@@]12COC[C@@H]2O` (stereo partly drawn), the result in the assay with PC-12 [1] and in the assay on PC-12 [2] was inactive. In addition, in the assay with PC-12 [3], the result was Active.
